Experimental data: paper PMC7453301 (Journal of Pesticide Science, 2020)
≈ marks a conversion by molar mass, not a printed value.

Tests used:
Powdery mildew (Barley) = conditions: cited from earlier work
[1] = molecular target: SDH derived from Rhizoctonia solani (Rhizoctonia solani, UniProt A0A074S2N8+A0A0B7FBK7+A0A0B7FK09); assay: SDH inhibition, DCIP method; type: biochemical; conditions: read-out: SDH IC50
[2] = system: SDH derived from Alternaria brassicae; assay: SDH inhibition, DCIP method; type: biochemical; conditions: read-out: SDH IC50
Marssonina blotch = assay: Field trials, apple Marssonina blotch; type: in vivo; conditions: PARADE 15FL; field trials Aomori Prefecture 2010 and 2013
[3] = molecular target: SDH derived from Mus musculus (Mouse) (Mus musculus, UniProt Q9CQA3+Q9CXV1+Q9CZB0); assay: SDH inhibition, DCIP method; type: biochemical
[4] = molecular target: SDH derived from Cucumis sativus (Cucumber) (Cucumis sativus, UniProt A0A0A0LBZ3+G3EIY8+G3EJ03); assay: SDH inhibition, DCIP method; type: biochemical; conditions: nontarget SDH
[5] = molecular target: SDH derived from Venturia inaequalis (Venturia inaequalis, UniProt A0A0H4U4T0+A0A370JIY7+A0A8H3Z7E8); assay: SDH inhibition, DCIP method; type: biochemical; conditions: read-out: SDH IC50
[6] = molecular target: SDH derived from Brassica oleracea (Cabbage) (Brassica oleracea, UniProt A0A0D3B707+A0A0D3E0G9+A0A0D3EGP9); assay: SDH inhibition, DCIP method; type: biochemical; conditions: nontarget SDH
[7] = molecular target: SDH derived from Solanum lycopersicum (Tomato) (Solanum lycopersicum, UniProt D2KQI9+Q952Q7+Q952R1); assay: SDH inhibition, DCIP method; type: biochemical; conditions: nontarget SDH
Brown rust (Wheat) = conditions: cited from earlier work
[8] = molecular target: SDH derived from Magnaporthe oryzae (Pyricularia oryzae, UniProt A0ABQ8NN34+G4N2P5+G4NB04); type: biochemical; conditions: read-out: SDH IC50
[9] = molecular target: SDH derived from Puccinia recondita (Puccinia triticina, UniProt A0A0C4ES27+A0A180H0E4+A0A915VLF5); assay: SDH inhibition, DCIP method; type: biochemical; conditions: read-out: SDH IC50
Gray mold (Cucumber) = conditions: cited from earlier work
[10] = molecular target: SDH derived from Blumeria graminis (Blumeria graminis, UniProt N1J5Q8+N1JC31+N1JIS1); assay: SDH inhibition, DCIP method; type: biochemical
[11] = system: SDH derived from Pythium aphanidermatum; assay: SDH inhibition, DCIP method; type: biochemical
Solubility in water = type: physicochemical
Outline: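 Water solubility measured at 20°C, reported in mg/L.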

[12] = molecular target: SDH derived from Botrytis cinerea (Botrytis cinerea, UniProt A0A384J5E4+D2IH01+D2IH03); assay: SDH inhibition, DCIP method; type: biochemical
[13] = system: SDH derived from Sclerotinia minor; assay: SDH inhibition, DCIP method; type: biochemical; conditions: read-out: SDH IC50
Sclerotinia sclerotiorum = conditions: cited from earlier work

Sequence of SDH derived from Mus musculus (Mouse) (Q9CQA3 31-282): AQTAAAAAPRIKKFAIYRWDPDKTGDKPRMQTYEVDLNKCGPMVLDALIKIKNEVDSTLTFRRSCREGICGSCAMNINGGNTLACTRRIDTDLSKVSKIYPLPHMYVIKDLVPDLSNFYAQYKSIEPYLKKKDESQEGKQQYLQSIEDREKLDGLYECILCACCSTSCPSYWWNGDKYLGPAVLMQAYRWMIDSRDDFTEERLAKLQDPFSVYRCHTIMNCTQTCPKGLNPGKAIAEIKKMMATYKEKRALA
Sequence of SDH derived from Mus musculus (Mouse) (Q9CZB0 30-169): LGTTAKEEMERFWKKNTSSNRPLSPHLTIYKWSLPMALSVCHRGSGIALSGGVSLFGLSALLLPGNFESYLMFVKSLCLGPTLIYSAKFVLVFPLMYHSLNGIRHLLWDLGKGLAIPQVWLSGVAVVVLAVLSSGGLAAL
Sequence of SDH derived from Mus musculus (Mouse) (Q9CXV1 57-159): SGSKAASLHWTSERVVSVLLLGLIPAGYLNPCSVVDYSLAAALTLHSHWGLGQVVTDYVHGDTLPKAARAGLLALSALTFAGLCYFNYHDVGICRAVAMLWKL
Sequence of SDH derived from Mus musculus (Mouse) (Q8K2B3 43-664 partner): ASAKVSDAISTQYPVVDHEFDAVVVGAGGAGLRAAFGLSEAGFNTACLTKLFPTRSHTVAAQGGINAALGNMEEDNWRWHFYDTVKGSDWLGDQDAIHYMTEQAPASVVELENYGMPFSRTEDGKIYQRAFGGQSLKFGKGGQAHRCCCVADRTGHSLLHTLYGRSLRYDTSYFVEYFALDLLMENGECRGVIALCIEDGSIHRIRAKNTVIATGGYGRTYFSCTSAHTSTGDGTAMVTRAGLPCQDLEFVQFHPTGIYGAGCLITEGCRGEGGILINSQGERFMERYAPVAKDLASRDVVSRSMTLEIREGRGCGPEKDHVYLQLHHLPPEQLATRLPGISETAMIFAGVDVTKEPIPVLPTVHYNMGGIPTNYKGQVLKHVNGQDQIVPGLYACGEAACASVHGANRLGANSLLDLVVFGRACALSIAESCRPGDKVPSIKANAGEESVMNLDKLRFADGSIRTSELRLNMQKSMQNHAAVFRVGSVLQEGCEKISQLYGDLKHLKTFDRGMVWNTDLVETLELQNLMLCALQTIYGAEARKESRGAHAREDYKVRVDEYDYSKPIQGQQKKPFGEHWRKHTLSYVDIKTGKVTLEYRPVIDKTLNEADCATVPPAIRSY
Sequence of SDH derived from Puccinia recondita (A0A180H0E4 31-288): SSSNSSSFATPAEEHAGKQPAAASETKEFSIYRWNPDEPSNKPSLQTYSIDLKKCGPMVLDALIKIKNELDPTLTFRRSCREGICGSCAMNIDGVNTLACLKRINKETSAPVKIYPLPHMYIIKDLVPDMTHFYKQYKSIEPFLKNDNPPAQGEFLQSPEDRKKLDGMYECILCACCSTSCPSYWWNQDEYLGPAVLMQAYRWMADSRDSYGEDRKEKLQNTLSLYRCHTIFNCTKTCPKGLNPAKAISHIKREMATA
Sequence of SDH derived from Puccinia recondita (A0A915VLF5 45-189): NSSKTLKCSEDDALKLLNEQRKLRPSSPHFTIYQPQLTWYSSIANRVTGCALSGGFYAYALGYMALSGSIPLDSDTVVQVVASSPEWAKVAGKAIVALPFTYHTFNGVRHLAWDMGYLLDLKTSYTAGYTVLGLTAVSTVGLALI
Sequence of SDH derived from Puccinia recondita (A0A0C4ES27 40-183): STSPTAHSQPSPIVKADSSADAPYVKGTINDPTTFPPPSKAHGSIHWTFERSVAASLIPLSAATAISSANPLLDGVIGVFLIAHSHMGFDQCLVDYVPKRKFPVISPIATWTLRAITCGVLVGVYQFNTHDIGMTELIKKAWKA
Sequence of SDH derived from Puccinia recondita (A0ABY7CNW8 35-649 partner): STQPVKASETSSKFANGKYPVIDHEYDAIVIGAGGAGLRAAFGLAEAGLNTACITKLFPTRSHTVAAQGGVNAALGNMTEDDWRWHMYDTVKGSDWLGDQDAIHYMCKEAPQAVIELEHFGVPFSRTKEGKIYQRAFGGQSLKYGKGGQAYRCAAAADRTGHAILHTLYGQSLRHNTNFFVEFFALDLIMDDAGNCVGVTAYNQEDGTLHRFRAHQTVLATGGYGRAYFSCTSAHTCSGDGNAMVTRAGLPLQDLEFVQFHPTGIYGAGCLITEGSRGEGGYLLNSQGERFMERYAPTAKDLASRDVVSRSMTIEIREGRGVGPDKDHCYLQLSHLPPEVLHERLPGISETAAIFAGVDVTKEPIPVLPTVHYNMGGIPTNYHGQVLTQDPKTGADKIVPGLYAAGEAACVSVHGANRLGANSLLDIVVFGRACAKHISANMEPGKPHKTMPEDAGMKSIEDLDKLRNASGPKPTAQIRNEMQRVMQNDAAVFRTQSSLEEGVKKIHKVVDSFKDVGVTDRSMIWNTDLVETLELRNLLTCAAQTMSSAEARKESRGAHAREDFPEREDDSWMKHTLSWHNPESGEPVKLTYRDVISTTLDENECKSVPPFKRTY
Sequence of SDH derived from Botrytis cinerea (A0A384J5E4 30-300): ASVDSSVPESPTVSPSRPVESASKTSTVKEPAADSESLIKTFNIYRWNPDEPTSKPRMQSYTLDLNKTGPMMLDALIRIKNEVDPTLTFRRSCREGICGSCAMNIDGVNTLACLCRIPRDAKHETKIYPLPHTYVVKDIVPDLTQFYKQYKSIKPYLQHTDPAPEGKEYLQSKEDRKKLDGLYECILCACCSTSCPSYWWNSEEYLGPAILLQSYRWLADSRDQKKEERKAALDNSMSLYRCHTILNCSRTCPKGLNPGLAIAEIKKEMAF
Sequence of SDH derived from Botrytis cinerea (D2IH03 46-189): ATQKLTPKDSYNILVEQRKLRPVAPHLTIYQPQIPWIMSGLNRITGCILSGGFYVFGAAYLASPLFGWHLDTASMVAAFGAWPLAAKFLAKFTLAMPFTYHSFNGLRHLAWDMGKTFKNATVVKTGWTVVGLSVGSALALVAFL
Sequence of SDH derived from Botrytis cinerea (D2IH01 64-192): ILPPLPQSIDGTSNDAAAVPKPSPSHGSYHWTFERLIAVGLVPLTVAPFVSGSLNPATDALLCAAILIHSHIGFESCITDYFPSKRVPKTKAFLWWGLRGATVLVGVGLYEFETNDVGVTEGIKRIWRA
Sequence of SDH derived from Botrytis cinerea (A0A384K456 34-647 partner): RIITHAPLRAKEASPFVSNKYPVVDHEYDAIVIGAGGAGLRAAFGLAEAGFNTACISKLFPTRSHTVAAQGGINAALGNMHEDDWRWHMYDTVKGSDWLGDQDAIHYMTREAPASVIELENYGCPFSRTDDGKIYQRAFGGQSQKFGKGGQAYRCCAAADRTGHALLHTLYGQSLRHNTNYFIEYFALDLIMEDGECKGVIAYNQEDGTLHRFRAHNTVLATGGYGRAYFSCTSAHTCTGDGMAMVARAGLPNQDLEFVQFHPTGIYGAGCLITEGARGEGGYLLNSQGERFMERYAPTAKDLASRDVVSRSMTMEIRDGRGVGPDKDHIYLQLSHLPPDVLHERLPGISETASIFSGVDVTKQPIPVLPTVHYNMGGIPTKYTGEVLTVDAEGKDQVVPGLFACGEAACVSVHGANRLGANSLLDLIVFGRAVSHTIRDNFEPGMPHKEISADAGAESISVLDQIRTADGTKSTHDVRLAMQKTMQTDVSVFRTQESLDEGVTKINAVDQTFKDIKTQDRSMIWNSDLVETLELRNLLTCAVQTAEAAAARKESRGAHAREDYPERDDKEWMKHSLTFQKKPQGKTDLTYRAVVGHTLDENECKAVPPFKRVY
Sequence of SDH derived from Cucumis sativus (Cucumber) (A0A0A0LBZ3 28-277): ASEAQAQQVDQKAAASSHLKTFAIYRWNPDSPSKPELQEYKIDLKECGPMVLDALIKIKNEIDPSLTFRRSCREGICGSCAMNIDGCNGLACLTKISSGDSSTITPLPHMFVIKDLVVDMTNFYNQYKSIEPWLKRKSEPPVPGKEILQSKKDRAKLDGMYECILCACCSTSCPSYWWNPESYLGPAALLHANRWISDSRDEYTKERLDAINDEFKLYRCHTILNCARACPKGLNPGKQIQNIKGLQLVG
Sequence of SDH derived from Cucumis sativus (Cucumber) (G3EIY8 1-105): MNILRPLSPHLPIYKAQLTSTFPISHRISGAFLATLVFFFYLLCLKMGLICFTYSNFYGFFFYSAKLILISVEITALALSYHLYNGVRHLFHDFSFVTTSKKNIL
Sequence of SDH derived from Cucumis sativus (Cucumber) (G3EJ03 1-144): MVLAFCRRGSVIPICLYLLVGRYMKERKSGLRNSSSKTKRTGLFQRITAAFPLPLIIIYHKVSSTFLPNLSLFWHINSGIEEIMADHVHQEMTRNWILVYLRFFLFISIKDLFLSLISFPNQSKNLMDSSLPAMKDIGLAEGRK
Sequence of SDH derived from Cucumis sativus (Cucumber) (A0A0A0KUM6 34-635 partner): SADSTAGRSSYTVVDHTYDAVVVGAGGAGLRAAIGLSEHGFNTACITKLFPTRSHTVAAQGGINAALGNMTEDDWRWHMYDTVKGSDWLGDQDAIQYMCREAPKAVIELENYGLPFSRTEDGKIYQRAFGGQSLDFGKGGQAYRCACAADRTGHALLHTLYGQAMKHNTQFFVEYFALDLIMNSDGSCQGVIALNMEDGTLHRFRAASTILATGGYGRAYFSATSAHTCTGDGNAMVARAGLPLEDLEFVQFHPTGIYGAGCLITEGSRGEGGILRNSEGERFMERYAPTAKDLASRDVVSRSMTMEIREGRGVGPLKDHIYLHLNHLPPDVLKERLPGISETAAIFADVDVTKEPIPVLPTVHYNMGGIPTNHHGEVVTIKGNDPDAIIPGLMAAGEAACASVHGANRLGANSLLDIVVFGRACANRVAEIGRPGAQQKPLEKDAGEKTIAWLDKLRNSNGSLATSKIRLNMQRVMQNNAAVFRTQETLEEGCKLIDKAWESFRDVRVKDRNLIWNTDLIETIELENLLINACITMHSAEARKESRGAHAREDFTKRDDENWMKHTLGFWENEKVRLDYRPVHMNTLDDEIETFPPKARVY

Question: For `O=C(Nc1ccccc1-c1ccc(F)c(F)c1)c1nccnc1C(F)(F)F` [Compound 9, N-(3′,4′-difluorobiphenyl-2-yl)-3-(trifluoromethyl)pyrazine-2-carboxamide], which “Fungicidal activity EC80, Powdery mildew (Barley)” value (Powdery mildew (Barley)) is on record?
Answer: Its value is 0.5–2 mg a.i./L.

Question: And the IC50 [1]?
Answer: The IC50 was 5.9 nM.

Question: And the IC50 [2]?
Answer: Its IC50 is 2.1 nM.

Question: What about the “residual activity against Marssonina blotch of apple” value (Marssonina blotch) of the same compound?
Answer: Its value is “excellent residual activity”.

Question: And the IC50 [3]?
Answer: Its IC50 is greater than 32 µM.

Question: And the SDH inhibitory activity ([3]; nontarget SDH, mice)?
Answer: Its SDH inhibitory activity is “did not show any inhibitory activity”.

Question: What about the SDH inhibitory activity [4] of the same compound?
Answer: Its SDH inhibitory activity is “did not show any inhibitory activity”.

Question: And the IC50 [5]?
Answer: Its IC50 is 18.9 nM.

Question: And the SDH inhibitory activity [6]?
Answer: Its SDH inhibitory activity is “did not show any inhibitory activity”.

Question: And the SDH inhibitory activity [7]?
Answer: Its SDH inhibitory activity is “did not show any inhibitory activity”.

Question: What about the “Fungicidal activity EC80, Brown rust (Wheat)” value (Brown rust (Wheat)) of the same compound?
Answer: Its value is 0.5–2 mg a.i./L.

Question: What about the IC50 [8] of the same compound?
Answer: Its IC50 is 2500 nM.

Question: What about the IC50 [9] of the same compound?
Answer: Its IC50 is 14.4 nM.

Question: And the “Fungicidal activity EC80, Gray mold (Cucumber)” value (Gray mold (Cucumber))?
Answer: Its value is 2–10 mg a.i./L.

Question: What about the IC50 [10] of the same compound?
Answer: The IC50 was 5.8 nM.

Question: And the SDH inhibitory activity ([11]; oomycete Pythium aphanidermatum)?
Answer: Its SDH inhibitory activity is “no inhibitory activity”.

Question: What about the IC50 ([11]; read-out: SDH IC50, Pythium aphanidermatum) of the same compound?
Answer: The IC50 was greater than 8 µM.

Question: And the solubility (Solubility in water)?
Answer: The solubility was 2.32 µg/mL (≈ 6.12 µM).

Question: What about the IC50 [12] of the same compound?
Answer: Its IC50 is 4.1 nM.

Question: And the IC50 [13]?
Answer: Its IC50 is 0.7 nM.

Question: What about the “inhibition activity against apothecium formation” value (Sclerotinia sclerotiorum) of the same compound?
Answer: Its value is “exhibits inhibition activity”.
